According to publication PMC4381552 (Cell reports, 2014):

How the values were obtained:
[1] = ref Tijono et al., 2013; cited from earlier work
wild-type (WT) hSTING = wild-type (WT) hSTING (Homo sapiens, UniProt Q86WV6, H232R); assay: ITC binding of DMXAA to STING CTD; settings: 25°C
[2] = target: hSTING^group1 (aa 140-379) (Homo sapiens, UniProt Q86WV6, E174G/H185L/H232R/L189M/Q196R/R191S/T181M/V194G/Y182F/Y186H); assay: ITC binding of DMXAA to STING CTD; settings: 25°C
hSTING^group3 = hSTING^group3 (Homo sapiens, UniProt Q86WV6, A300E/A302V/D297E/H232R/Q276K/Q306R/S275A/Y274D); assay: ITC binding of DMXAA to STING CTD; settings: 25°C
Chain of hSTING^group3 (Q86WV6 140-379 H232R/Y274D/S275A/Q276K/D297E/A300E/A302V/Q306R): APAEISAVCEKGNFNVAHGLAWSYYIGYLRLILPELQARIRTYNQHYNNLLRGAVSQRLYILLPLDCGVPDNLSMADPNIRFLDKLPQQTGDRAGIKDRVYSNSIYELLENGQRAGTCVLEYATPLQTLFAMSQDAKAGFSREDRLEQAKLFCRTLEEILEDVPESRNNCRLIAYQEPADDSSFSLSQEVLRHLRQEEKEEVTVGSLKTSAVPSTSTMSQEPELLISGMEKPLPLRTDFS

hSTING^group4 = hSTING^group4 (Homo sapiens, UniProt Q86WV6, A350V/E362R/E369D/F378L/G344N/H232R/K347M/K370Q/L346P/M357L/S345A/S353P/S379I/T354P/T356V/V343M/V351A); assay: ITC binding of DMXAA to STING CTD; settings: 25°C
Chain of hSTING^group4 (Q86WV6 140-379 with the stated changes): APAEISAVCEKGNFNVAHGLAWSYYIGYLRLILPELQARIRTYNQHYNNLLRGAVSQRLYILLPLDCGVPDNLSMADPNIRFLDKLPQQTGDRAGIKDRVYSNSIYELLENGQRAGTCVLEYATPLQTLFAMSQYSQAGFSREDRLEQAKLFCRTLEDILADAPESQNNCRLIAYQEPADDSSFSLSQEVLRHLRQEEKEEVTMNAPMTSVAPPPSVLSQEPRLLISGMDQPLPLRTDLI

hSTING^group2 = hSTING^group2 (Homo sapiens, UniProt Q86WV6, D237N/G230I/H232R/I244V/K224M/L222R/T229N); assay: IFN-β luciferase reporter assay in transfected 293T cells; format: cell-based; settings: 0.18 mM DMXAA (50 μg/ml), 12 hr
Chain of hSTING^group2 (Q86WV6 whole entry L222R/K224M/T229N/G230I/H232R/D237N/I244V): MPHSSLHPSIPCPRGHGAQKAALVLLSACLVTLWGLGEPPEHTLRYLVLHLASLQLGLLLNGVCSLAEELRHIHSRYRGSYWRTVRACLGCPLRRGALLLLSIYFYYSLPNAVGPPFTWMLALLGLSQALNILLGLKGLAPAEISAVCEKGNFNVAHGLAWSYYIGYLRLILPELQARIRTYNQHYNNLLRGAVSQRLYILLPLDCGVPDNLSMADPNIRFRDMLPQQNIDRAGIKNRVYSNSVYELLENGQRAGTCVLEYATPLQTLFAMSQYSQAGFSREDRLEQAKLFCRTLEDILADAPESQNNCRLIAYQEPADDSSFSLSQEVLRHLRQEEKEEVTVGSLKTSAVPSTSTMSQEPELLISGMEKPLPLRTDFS

hSTING^group134 = hSTING^group134 (Homo sapiens, UniProt Q86WV6, A300E/A302V/A350V/D297E/E174G/E362R/E369D/F378L/G344N/H185L/H232R/K347M/K370Q/L189M/L346P/M357L/Q196R/Q276K/Q306R/R191S/S275A/S345A/S353P/S379I/T181M/T354P/T356V/V194G/V343M/V351A/Y182F/Y186H/Y274D); assay: IFN-β luciferase reporter assay in transfected 293T cells; format: cell-based; settings: 0.18 mM DMXAA (50 μg/ml), 12 hr, versus hSTING^group1234
Chain of hSTING^group134 (Q86WV6 1-379 with the stated changes): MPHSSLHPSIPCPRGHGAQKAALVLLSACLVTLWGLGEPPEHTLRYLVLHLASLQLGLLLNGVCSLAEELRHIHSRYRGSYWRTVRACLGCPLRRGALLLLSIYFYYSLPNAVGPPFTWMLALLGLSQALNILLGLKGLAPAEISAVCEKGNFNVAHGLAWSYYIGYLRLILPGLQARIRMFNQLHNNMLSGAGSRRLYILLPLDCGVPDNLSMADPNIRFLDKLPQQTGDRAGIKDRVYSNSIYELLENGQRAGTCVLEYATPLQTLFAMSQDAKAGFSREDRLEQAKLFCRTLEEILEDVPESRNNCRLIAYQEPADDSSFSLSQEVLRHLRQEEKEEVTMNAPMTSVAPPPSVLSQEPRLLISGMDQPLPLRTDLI
Procedure, shortened: (§1)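 HEK293T cells were reverse-transfected with full-length STING plasmids, expressed at moderate levels, plus IFN-β reporter constructs. […] Luciferase was read 12 hr later. Gaussia luciferase was normalized to constitutive firefly luciferase. Values are means of triplicates + SEM, representative of three independent experiments.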

hSTING Q266I = hSTING Q266I (Homo sapiens, UniProt Q86WV6, H232R/Q266I); assay: as above; format: cell-based; settings: 0.18 mM DMXAA, 12 hr
Chain of hSTING Q266I (Q86WV6 whole entry H232R/Q266I): as the sequence (Q86WV6 whole entry L222R/K224M/T229N/G230I/H232R/D237N/I244V) above, with R222L, M224K, N229T, I230G, N237D, V244I, Q266I counted along it
Procedure, shortened: as §1

hSTING Q266L = hSTING Q266L (Homo sapiens, UniProt Q86WV6, H232R/Q266L); assay: as above; format: cell-based; settings: 0.18 mM DMXAA, 12 hr
Chain of hSTING Q266L (Q86WV6 whole entry H232R/Q266L): as the sequence (Q86WV6 whole entry L222R/K224M/T229N/G230I/H232R/D237N/I244V) above, with R222L, M224K, N229T, I230G, N237D, V244I, Q266L counted along it
Procedure, shortened: as §1

hSTING G166S = hSTING G166S (Homo sapiens, UniProt Q86WV6, G166S/H232R); assay: as above; format: cell-based; settings: 0.18 mM DMXAA, 12 hr
Chain of hSTING G166S (Q86WV6 whole entry G166S/H232R): as the sequence (Q86WV6 whole entry L222R/K224M/T229N/G230I/H232R/D237N/I244V) above, with G166S, R222L, M224K, N229T, I230G, N237D, V244I counted along it
Procedure, shortened: as §1

hSTING I235L = hSTING I235L (Homo sapiens, UniProt Q86WV6, H232R/I235L); assay: as above; format: cell-based; settings: 0.18 mM DMXAA, 12 hr
Chain of hSTING I235L (Q86WV6 whole entry H232R/I235L): as the sequence (Q86WV6 whole entry L222R/K224M/T229N/G230I/H232R/D237N/I244V) above, with R222L, M224K, N229T, I230G, I235L, N237D, V244I counted along it
Procedure, shortened: as §1

hSTING Q266V = hSTING Q266V (Homo sapiens, UniProt Q86WV6, H232R/Q266V); assay: as above; format: cell-based; settings: 0.18 mM DMXAA, 12 hr
Chain of hSTING Q266V (Q86WV6 whole entry H232R/Q266V): as the sequence (Q86WV6 whole entry L222R/K224M/T229N/G230I/H232R/D237N/I244V) above, with R222L, M224K, N229T, I230G, N237D, V244I, Q266V counted along it
Procedure, shortened: as §1

WT hSTING = WT hSTING (Homo sapiens, UniProt Q86WV6, H232R); assay: Cytokine/chemokine induction in STING^Gt/Gt BMDCs reconstituted with hSTING; format: cell-based; settings: 50 µg/ml DMXAA, 3 hr, real-time PCR
Chain of WT hSTING (Q86WV6 whole entry H232R): as the sequence (Q86WV6 whole entry L222R/K224M/T229N/G230I/H232R/D237N/I244V) above, with R222L, M224K, N229T, I230G, N237D, V244I counted along it
Procedure, shortened: (§2)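 STING-deficient BMDCs were derived from STINGGt/Gt mouse bone marrow cultured with GM-CSF for 10 days and plated at 1 × 10^6 cells/well. They were infected with retroviruses expressing hSTING variants, and hSTING levels were checked by western blot. […] IFNB1, CXCL10, CCL5 and IL-6 mRNA were measured by real-time PCR. Data are means ± SEM (n = 3) from one of two experiments.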

hSTING^G230I = hSTING^G230I (Homo sapiens, UniProt Q86WV6, G230I/H232R); assay: as above; format: cell-based; settings: 50 µg/ml DMXAA, 3 hr, real-time PCR
Chain of hSTING^G230I (Q86WV6 whole entry G230I/H232R): as the sequence (Q86WV6 whole entry L222R/K224M/T229N/G230I/H232R/D237N/I244V) above, with R222L, M224K, N229T, N237D, V244I counted along it
Procedure, shortened: as §2

hSTING^S162A/Q266I = hSTING^S162A/Q266I (Homo sapiens, UniProt Q86WV6, H232R/Q266I/S162A); assay: as above; format: cell-based; settings: 50 µg/ml DMXAA, 3 hr, real-time PCR
Chain of hSTING^S162A/Q266I (Q86WV6 whole entry S162A/H232R/Q266I): as the sequence (Q86WV6 whole entry L222R/K224M/T229N/G230I/H232R/D237N/I244V) above, with S162A, R222L, M224K, N229T, I230G, N237D, V244I, Q266I counted along it
Procedure, shortened: as §2

hSTING^S162A/G230I/Q266I = hSTING^S162A/G230I/Q266I (Homo sapiens, UniProt Q86WV6, G230I/H232R/Q266I/S162A); assay: as above; format: cell-based; settings: 50 µg/ml DMXAA
Chain of hSTING^S162A/G230I/Q266I (Q86WV6 whole entry S162A/G230I/H232R/Q266I): as the sequence (Q86WV6 whole entry L222R/K224M/T229N/G230I/H232R/D237N/I244V) above, with S162A, R222L, M224K, N229T, N237D, V244I, Q266I counted along it
Procedure, shortened: as §2

hSTING^S162A = hSTING^S162A (Homo sapiens, UniProt Q86WV6, H232R/S162A); assay: as above; format: cell-based; settings: 50 µg/ml DMXAA, 3 hr, real-time PCR
Chain of hSTING^S162A (Q86WV6 whole entry S162A/H232R): as the sequence (Q86WV6 whole entry L222R/K224M/T229N/G230I/H232R/D237N/I244V) above, with S162A, R222L, M224K, N229T, I230G, N237D, V244I counted along it
Procedure, shortened: as §2

[3] = test system: all hSTING alleles with S162A/Q266I double substitution; assay: IFN-β luciferase reporter assay in transfected 293T cells; format: cell-based, human; settings: 0.18 mM DMXAA, alleles R232, HAQ, H232, AQ, Q293
Procedure, shortened: as §1

[4] = test system: non-small-cell lung cancer; settings: in combination with paclitaxel and carboplatin; ref Lara et al., 2011; cited from earlier work

Chain of wild-type (WT) hSTING (Q86WV6 140-379 H232R): as the sequence (Q86WV6 140-379 H232R/Y274D/S275A/Q276K/D297E/A300E/A302V/Q306R) above, with D135Y, A136S, K137Q, E158D, E161A, V163A, R167Q counted along it
Chain of hSTING^group1 (aa 140-379) (Q86WV6 140-379 E174G/T181M/Y182F/H185L/Y186H/L189M/R191S/V194G/Q196R/H232R): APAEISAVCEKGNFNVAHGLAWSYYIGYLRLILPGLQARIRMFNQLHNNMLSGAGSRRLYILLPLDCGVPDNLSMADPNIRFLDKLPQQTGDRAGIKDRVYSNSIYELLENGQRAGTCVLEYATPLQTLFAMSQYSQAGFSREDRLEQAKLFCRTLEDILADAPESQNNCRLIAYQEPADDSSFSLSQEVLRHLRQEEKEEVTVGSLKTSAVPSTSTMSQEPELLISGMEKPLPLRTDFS

Cc1ccc2oc3c(CC(=O)O)cccc3c(=O)c2c1 [7-methyl-XAA]
activity in human [1]: weak yet human-active

Cc1cccc2oc3c(CC(=O)O)cccc3c(=O)c12 [8-methyl-XAA]
activity in human [1]: weak yet human-active

Cc1ccc2c(=O)c3cccc(CC(=O)O)c3oc2c1C [DMXAA, 5,6-dimethylxanthenone-4-acetic acid]
binding to DMXAA (wild-type (WT) hSTING): no detectable binding
binding to DMXAA [2]: no detectable binding
binding to DMXAA (hSTING^group3): no detectable binding
binding to DMXAA (hSTING^group4): no detectable binding
IFN-β reporter response (hSTING^group2): showed responsiveness to DMXAA
IFN-β reporter response (hSTING^group134): strongly diminished DMXAA activation
IFN-β induction (hSTING Q266I): conferred DMXAA sensitivity
IFN-β induction (hSTING Q266L): less pronounced gain
IFN-β induction (hSTING G166S): showed no effects
IFN-β induction (hSTING I235L): showed no effects
IFN-β induction (hSTING Q266V): showed no effects
IFN-β mRNA upregulation (WT hSTING): did not induce the upregulation
increase in IFN-β mRNA levels (hSTING^G230I): 2.6 fold
increase in IFN-β mRNA levels (hSTING^S162A/Q266I): 3.1 fold
increase in IFN-β mRNA levels (hSTING^S162A/G230I/Q266I; 3 hr, real-time PCR): 4.2 fold
upregulation of CXCL10, CCL5, and IL-6 mRNAs (hSTING^S162A/G230I/Q266I; 3 hr, real-time PCR): strongest induction among the four mutants
CXCL10 production (supernatant, ELISA) (hSTING^S162A/G230I/Q266I; 18 hr): highest level of CXCL10 production
increase in IFN-β mRNA levels (hSTING^S162A): 2.2 fold
DMXAA responsiveness (IFN-β reporter) [3]: able to induce DMXAA responsiveness
outcome of human phase III trials [4]: failed
